Compound activity from PubChem.
An excerpt weighted towards active compounds, which were near 1.5% of everything screened.
Pf gametocyte = P. falciparum stage V gametocyte viability inhibition; P. falciparum stage V gametocytes, ATP luminescence, 24 h; inhibition, % at 10.9 µM; hit rate 0.065% among 150,000; AID 743093;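 active means inhibition above the mean plus 3 SD of compounds within the control limits, set per campaign, cut at about 38% in these data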;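 further: 0% = DMSO wells and 100% = medium only without gametocytes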
Mdm2 ligase inh = inhibitors of human Mdm2 E3 ubiquitin ligase | cell-based MDM2 ubiquitination luciferase reporter, 2 h; 0 = plate control, 100 = twice control, blank-subtracted | signal enhancement, % at 5 µM | hit rate 0.11% among 210,000;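 active means signal enhancement of 30% or more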;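 further: luminescence tracks abundance of the self-degrading MDM2-luciferase fusion protein; higher signal means inhibition of MDM2 E3 ligase activity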
Target sequence (Q00987 whole entry, looked up, the tested form may be a part): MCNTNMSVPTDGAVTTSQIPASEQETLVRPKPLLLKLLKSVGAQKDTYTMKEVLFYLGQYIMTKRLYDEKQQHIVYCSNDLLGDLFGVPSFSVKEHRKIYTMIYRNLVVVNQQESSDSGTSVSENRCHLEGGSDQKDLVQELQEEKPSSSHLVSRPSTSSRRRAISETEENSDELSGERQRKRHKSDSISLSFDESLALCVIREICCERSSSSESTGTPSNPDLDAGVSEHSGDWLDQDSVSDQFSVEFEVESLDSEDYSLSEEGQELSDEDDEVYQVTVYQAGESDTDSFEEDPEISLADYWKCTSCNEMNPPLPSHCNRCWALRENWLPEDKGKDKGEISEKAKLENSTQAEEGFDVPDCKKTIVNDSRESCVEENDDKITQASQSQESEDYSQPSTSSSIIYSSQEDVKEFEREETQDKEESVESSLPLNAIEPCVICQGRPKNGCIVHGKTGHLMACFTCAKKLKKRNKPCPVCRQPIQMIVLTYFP
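test system = mammalian cells stably expressing self-ubiquitinating, self-degrading MDM2 E3–luciferase fusion | quantity = 2000 cells/well | incubation = cell settling 4 h, compound treatment 2 h, both 37 °C | signal = luminescence with SteadyLite reagent, 15 min at room temperature | evaluation = % enhancement relative to plate controls after blank subtraction | benchmarks = plate controls and plate blanks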
Calpain2 inh = inhibitors of pig calpain II; hit rate 0.37% among 220,000; purified calpain II, fluorogenic peptide substrate, 30 min; inhibition, % at 16 µM;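 active means inhibition above about 50%, limit read from the data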
Wee1 degr inh = inhibitors of human Wee1 degradation | reporter increase, % at 5 µM | hit rate 1.2% among 220,000 | HeLa Luc-Wee1K328M stability, luciferase luminescence; 100% = proteasome inhibitor MG132 effect;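 active means activation above the mean of all tested compounds plus 3 SD, set per screening run, cut at about 8.8% in these data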;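 further: cells exposed to compound for 20 h before luminescence read; 0% = DMSO alone and 100% = MG132 at 30 µM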
Hsp70 act = transcriptional activators of Hsp70 | HeLa Hsp70 promoter luciferase reporter, luminescence; scaled: vehicle 0, proteasome-inhibitor control 100% | activation, % at 10 µM | hit rate 0.04% among 200,000;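 active means activation above the mean across all tested compounds plus 3 SD, cutoff set per campaign, cut at about 5.5% in these data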;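 further: 100% = MG132 at 30 µM as the positive control and 0% = DMSO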
Starred values were filed as active, the others as inactive.

Cc1onc(-c2ccc(Cl)cc2Cl)c1-c1csc(N/N=C/c2ccccc2Cl)n1 was read as Pf gametocyte 5, Mdm2 ligase inh -11, Calpain2 inh -27 and Wee1 degr inh 9.7*.
Screening CCOC(=O)c1cnn(-c2ccc([N+](=O)[O-])cc2)c1N returned Pf gametocyte -6, Mdm2 ligase inh 9, Calpain2 inh 16 and Wee1 degr inh 4.
OCCC1CN(Cc2cc3c(cc2Cl)OCO3)CCN1C1CCCCC1 (stereo not given) was read as Pf gametocyte -9, Mdm2 ligase inh -11, Calpain2 inh 5, Wee1 degr inh -1 and Hsp70 act 0.
`O=S(=O)(/N=C(/Nc1ccccc1)C(F)(F)F)c1ccccc1` gave Pf gametocyte 4, Mdm2 ligase inh -6, Calpain2 inh -1, Wee1 degr inh -4 and Hsp70 act 0.
Cc1ccccc1OCc1nc(-c2ccccc2)no1 was read as Mdm2 ligase inh -6, Calpain2 inh 10, Wee1 degr inh 11* and Hsp70 act 0.
COc1ccc(C2/C(=C(/O)c3ccc(C)cc3)C(=O)C(=O)N2C)cc1 (stereo not given) was read as Mdm2 ligase inh -8, Calpain2 inh -2, Wee1 degr inh 0 and Hsp70 act 0.
O=C(CC(SCCO)c1ccc(F)cc1)c1ccco1 (stereo not given) was read as Mdm2 ligase inh -9, Calpain2 inh 7, Wee1 degr inh 0 and Hsp70 act 0.
For COc1cnn(-c2cc(Oc3ccc(C)cc3)ncn2)c(=O)c1Cl the results were Mdm2 ligase inh -18, Calpain2 inh -20, Wee1 degr inh 2 and Hsp70 act 0.
For COC(=O)c1ccc(C)c(NC(=O)c2ccc(CN3CCc4ccccc4C3)cc2)c1 the results were Pf gametocyte 21.
For N#Cc1cnn(-c2ccc(F)cc2)c1N the results were Pf gametocyte 0, Mdm2 ligase inh -6, Calpain2 inh 2 and Wee1 degr inh -1.
Cc1ccccc1NC(=O)c1ccc([N+](=O)[O-])o1 was read as Pf gametocyte -8, Mdm2 ligase inh 1, Calpain2 inh -18, Wee1 degr inh 9.0* and Hsp70 act 0.
COc1nc(N/N=C/c2cc3c(cc2Br)OCO3)nc(N2CCOCC2)n1 was read as Mdm2 ligase inh -22, Calpain2 inh -10, Wee1 degr inh -2 and Hsp70 act 0.
`N#Cc1c(Cl)cccc1-n1ccnc1` gave Mdm2 ligase inh -6, Calpain2 inh -6, Wee1 degr inh 6 and Hsp70 act 0.
For O=C(OCc1nnc(-c2ccc(Cl)cc2)o1)C12CC3CC(CC(O)(C3)C1)C2 the results were Pf gametocyte 2, Mdm2 ligase inh -11, Calpain2 inh 26, Wee1 degr inh 9.8* and Hsp70 act 0.
Screening CNC[C@H]1Oc2c(NS(=O)(=O)c3ccccc3)cccc2C(=O)N([C@H](C)CO)C[C@@H]1C returned Pf gametocyte -12.
For Cc1cc(C)n(CC(=O)N/N=C/c2ccco2)n1 the results were Pf gametocyte 12, Mdm2 ligase inh -18, Calpain2 inh -18, Wee1 degr inh 9.2* and Hsp70 act 0.
`O=C(CCCCCCN1C(=O)c2ccccc2C1=O)N1CCC(c2ccccc2)C1` (stereo not given) gave Pf gametocyte -4, Mdm2 ligase inh 0, Calpain2 inh 53*, Wee1 degr inh -1 and Hsp70 act 0.
`COc1cc(OC)cc(-c2c(C#Cc3ccsc3)c3cc(-c4ccc5c(c4)OCO5)ccc3n2C)c1` gave Pf gametocyte 14.
O=C(CSc1ccc(-c2ccco2)nn1)NC1CCCCC1 was read as Mdm2 ligase inh 9, Calpain2 inh -172, Wee1 degr inh -1 and Hsp70 act 0.
For O=C(CC1C(=O)NCCN1Cc1c(F)cccc1Cl)NCCC1=CCCCC1 (stereo not given) the results were Pf gametocyte 1, Mdm2 ligase inh 0, Calpain2 inh -21, Wee1 degr inh 0 and Hsp70 act -1.
`COc1ccc(C(=O)Nc2ccc(S(=O)(=O)NC(C)(C)C)cc2)cc1[N+](=O)[O-]` gave Pf gametocyte -14, Mdm2 ligase inh -10, Calpain2 inh 54*, Wee1 degr inh 0 and Hsp70 act 0.
Cc1[nH]n(-c2ccc(C(=O)O)cc2)c(=O)c1CCO was read as Mdm2 ligase inh -4, Calpain2 inh 58*, Wee1 degr inh 1 and Hsp70 act 0.
C=CCNC(=S)N/N=C/c1ccc(C)cc1C was read as Pf gametocyte 8, Mdm2 ligase inh -14, Calpain2 inh 38, Wee1 degr inh -1 and Hsp70 act 0.
Cc1cc(NC(=O)c2ccc3c(c2)C(=O)N(CCC(C)C)C3=O)no1 was read as Pf gametocyte 9, Mdm2 ligase inh -10, Calpain2 inh 53*, Wee1 degr inh -4 and Hsp70 act 0.
`C[C@H](CO)N1C[C@H](C)[C@@H](CN(C)Cc2ccc(-c3ccccc3)cc2)Oc2c(NC(=O)Nc3ccc(C(F)(F)F)cc3)cccc2C1=O` gave Pf gametocyte -33.
For Cc1ccc(C)c(C2=NNC(=O)CC2)c1 the results were Pf gametocyte 11.
Screening CC(C)Cn1c(N)c(C(=O)COC(=O)c2cccc(Cl)c2)c(=O)n(C)c1=O returned Pf gametocyte 8, Mdm2 ligase inh -9, Calpain2 inh 77*, Wee1 degr inh 6 and Hsp70 act 0.
Screening C=CCN1C(=O)/C(=C/c2ccc(OC(C)=O)c(OCC)c2[N+](=O)[O-])SC1=S returned Pf gametocyte -36, Mdm2 ligase inh -7, Calpain2 inh 7, Wee1 degr inh 1 and Hsp70 act 0.
Screening Cc1ccc(-c2cc(C(F)(F)F)c(C#N)c(=O)[nH]2)cc1 returned Pf gametocyte -12, Mdm2 ligase inh 2, Calpain2 inh -436, Wee1 degr inh -1 and Hsp70 act 0.
CCc1ccc(OCc2n[nH]c(=S)n2Cc2ccccc2)cc1 was read as Pf gametocyte -5, Mdm2 ligase inh 4, Calpain2 inh 54*, Wee1 degr inh -1 and Hsp70 act 0.
For CC(C)C(=O)N1CCN(c2ccccc2N)CC1 the results were Mdm2 ligase inh -8, Calpain2 inh 81*, Wee1 degr inh 1 and Hsp70 act 0.
CCN(CC)c1ccc(N2C(=O)C3CCCCC3C2=O)cc1[N+](=O)[O-] (stereo not given) was read as Mdm2 ligase inh -14, Calpain2 inh 26, Wee1 degr inh -4 and Hsp70 act 0.
For CC1=Nc2ccccc2N=C(NC(=O)CN2CCN(c3ccccc3)CC2)C1c1ccccc1 (stereo not given) the results were Pf gametocyte 10, Mdm2 ligase inh -15, Calpain2 inh 57*, Wee1 degr inh -1 and Hsp70 act 1.
Screening O=C(O)CC(=O)Nc1ccc(Oc2ccc(C(F)(F)F)cn2)c(Cl)c1 returned Mdm2 ligase inh -11, Calpain2 inh -41, Wee1 degr inh 9.2* and Hsp70 act 0.
`CCOC(=O)N1CCN(c2ccccc2O)CC1` gave Mdm2 ligase inh -14, Calpain2 inh 12, Wee1 degr inh 1 and Hsp70 act 0.
Screening CCOC(=O)C(=CNc1ccc(Oc2cccnc2)nc1)C(=O)OCC returned Pf gametocyte 8, Mdm2 ligase inh -6, Calpain2 inh -6 and Wee1 degr inh 9.9*.
CN(Cc1ccccc1)c1ccc(C(CC(N)=O)NC(=O)c2ccc(Br)cc2)cc1[N+](=O)[O-] (stereo not given) was read as Pf gametocyte -20.
